From publication PMC5669405 (Biochemistry and Biophysics Reports, 2015)
Blank lines part the entries; values can stand above or below the compound they belong to.

Legend:
Aβ (1–42) [1] = biological target: T1, Aβ (1–42) (Homo sapiens, UniProt P05067); assay: SDS-PAGE and western blotting of Aβ; type: biochemical; conditions: for Smear bands in SDS-PAGE: 30 µM compound, 24 h, 37 °C; for Effects on Aβ aggregation (in words): derivatives without hydroxy groups on the aromatic groups
How it was run: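 Aβ(1–42) monomerized in HFIP (1 mM, 37 °C, 1 h), diluted to 10 µM in PBS with 30 µM test compound (final; DMSO vehicle), incubated 24 h at 37 °C. Diluted to 2.25 µM in unheated SDS buffer, run on 10–20% gels, blotted to PVDF and probed with 6E10 then HRP anti-mouse, with chemiluminescence detection. Band intensities per range were read against marker. Means±SEM, ≥3 independent experiments, ANOVA/Dunnett vs DMSO.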

SH-SY5Y cells [2] = assay: MTT cell viability, compound alone; type: cell-based, human; conditions: SH-SY5Y, 24 h; for Viability C. Compound alone: 0.9 µM compound, mean±SEM
How it was run: (§1)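 Cells were SH-SY5Y grown in DMEM/F12 with 10% FBS at 37 °C and 5% CO₂, seeded at 5×10⁴ cells/well, and given fresh medium with 0.9 µM compound alone 24 h after plating. After 24 h, MTT (5 mg/mL stock) was added for 4 h, then isopropanol/0.04 mol/L HCl overnight. Read OD570 minus OD700, normalised to untreated and 100% death controls. Triplicate wells, three plates, mean±SEM, kept in the dark.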

Solubility check = type: physicochemical
Aβ (1–42) [3] = biological target: T1, Aβ (1–42); assay: Native gel electrophoresis of Aβ; type: biochemical; conditions: 30 µM compound, 24 h, 37 °C
How it was run: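 HFIP-pretreated Aβ(1–42) (5 mM DMSO stock) was diluted to 10 µM in PBS with 30 µM compound (1.5 mM DMSO stock) and held 24 h at 37 °C in the dark; DMSO served as vehicle. Samples were brought to 2.25 µM in native sample buffer, run on 5–20% gels at 100 V for 4 h at 4 °C and transferred to PVDF. Blots used 6E10 anti-Aβ (1:1000), HRP anti-mouse (1:20,000) and chemiluminescence.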

[4] = MTT cell viability, compound alone; type: cell-based, human; conditions: human, SH-SY5Y neuroblastoma cells
How it was run: as §1

SH-SY5Y cells [5] = assay: MTT cell viability, simultaneous treatment with Aβ aggregates and the compounds; type: cell-based, human; conditions: 24 h, 0.3 µM Aβ aggregates, 0.9 µM compound
How it was run: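 Aβ(1–42) was HFIP-pretreated, taken up at 5 mM in DMSO, diluted to 10 µM in PBS and aggregated 24 h at 37 °C. SH-SY5Y cells (5×10⁴/well, 24 h after plating) received 0.3 µM of these aggregates plus 0.9 µM compound together for 24 h. Read-out was MTT (4 h), OD570−OD700, as % of untreated and 100% death controls. Triplicate wells in ≥3 independent runs; ANOVA/Dunnett against DMSO vehicle.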

Aβ aggregates = Aβ aggregates (Homo sapiens, UniProt P05067); assay: Thioflavin T fluorescence competition assay; type: binding
amyloid plaques = conditions: transgenic mouse model of AD, injection via the tail vein; cited from earlier work
APP/PS1 mice = conditions: cited from earlier work
Aβ = conditions: cited from earlier work
[6] = all ranges of 15–20, 20–37, 37–75, and 75–200 kDa

T1 sequence (P05067 672-713): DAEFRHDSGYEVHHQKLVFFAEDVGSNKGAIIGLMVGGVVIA
Chain of Aβ aggregates (P05067 672-713): as above

Compound: O=C(C=Cc1ccc(O)c(OC(F)(F)F)c1)C(CCOC1CCCCO1)C(=O)C=Cc1ccc(O)c(OC(F)(F)F)c1 (stereo not drawn) [SY33, 1,7-Bis[(4-hydroxy-3-trifluoromethoxy)phenyl]-4-(2-tetrahydropyranyloxy)ethyl-1,6-heptadiene-3,5-dione]
Smear bands in SDS-PAGE (Aβ (1–42) [1]): Marked smear bands
Densities of the bands of Aβ (1–42) vs vehicle control (in words) (Aβ (1–42) [1]; [6]): significant increases
Viability C. Compound alone (SH-SY5Y cells [2]): 97.8±4.2%
Solubility / precipitation (Solubility check; 30 µM in PBS with DMSO): no precipitation
Smear bands in native-PAGE (Aβ (1–42) [3]): Marked smear bands

Compound: COC(=O)COc1ccc(C=CC(=O)CC(=O)C=Cc2ccc(O)c(OC)c2)cc1OC [SY35, 1-[(4-Hydroxy-3-methoxy)phenyl]-7-[(3-methoxy-4-methoxycarbonylmethoxy)phenyl]-1,6-heptadiene-3,5-dione]
Viability C. Compound alone (SH-SY5Y cells [2]): 93.7±2.9%

Compound: COc1cc(C=CC(=O)CC(=O)C=Cc2ccc(O)c(OC(F)(F)F)c2)ccc1O [SY2, 1-[(4-Hydroxy-3-methoxy)phenyl]-7-[(4-hydroxy-3-trifluoromethoxy)phenyl]-1,6-heptadiene-3,5-dione]
Densities of the bands of Aβ (1–42) vs vehicle control (in words) (Aβ (1–42) [1]; only in the range of 15–20 kDa): significant increases
Viability C. Compound alone (SH-SY5Y cells [2]): 101.4±2.0%

Compound: CCC(C(=O)C=Cc1ccc(O)c(OC(F)(F)F)c1)C(=O)C=Cc1ccc(O)c(OC(F)(F)F)c1 (stereo not drawn) [SY41, 1,7-Bis[(4-hydroxy-3-trifluoromethoxy)phenyl]-4-ethyl-1,6-heptadiene-3,5-dione]
Viability C. Compound alone (SH-SY5Y cells [2]): 93.4±5.9%

Compound: COC(=O)CCC(C(=O)C=Cc1ccc(O)c(OC(F)(F)F)c1)C(=O)C=Cc1ccco1 (stereo not drawn) [SY37, 1-[(4-Hydroxy-3-trifluoromethoxy)phenyl]-7-(2-furyl)-4-methoxycarbonylethyl-1,6-heptadiene-3,5-dione]
Densities of the bands of Aβ (1–42) vs vehicle control (in words) (Aβ (1–42) [1]; only in the range of 20–37 kDa): significant increases
Viability C. Compound alone (SH-SY5Y cells [2]): 93.0±4.1%

Compound: COc1ccc(C=CC(=O)C(C)C(=O)C=Cc2ccc(OC)c(OC(F)(F)F)c2)cc1OC(F)(F)F (stereo not drawn) [SY18, 1,7-Bis[(4-methoxy-3-trifluoromethoxy)phenyl]-4-methyl-1,6-hexadiene-3,5-dione]
Effects on Aβ aggregation (in words) (Aβ (1–42) [1]): no effects on Aβ aggregation
Cell viability after treatment with compound alone (in words) (SH-SY5Y cells [2]; 0.9 µM): significantly reduced cell viability
Viability C. Compound alone (SH-SY5Y cells [2]): 69.5±7.7 %

Compound: COC(=O)CCC(C(=O)C=Cc1cc(F)c(O)c(F)c1)C(=O)C=Cc1cc(F)c(O)c(F)c1 (stereo not drawn) [SY16, 1,7-Bis[(4-hydroxy-3,5-difluoro)phenyl]-4-methoxycarbonylethyl-1,6-hexadiene-3,5-dione]
Viability C. Compound alone (SH-SY5Y cells [2]): 94.1±2.8%

Compound: O=C(C=Cc1ccc(O)c(OC(F)(F)F)c1)C(CCOCCOCCOCCOC1CCCCO1)C(=O)C=Cc1ccc(O)c(OC(F)(F)F)c1 (stereo not drawn) [SY27, 1,7-Bis[(4-hydroxy-3-trifluoromethoxy)phenyl]-4-[11-(2-tetrahydropyranyloxy)-3,6,9-trioxaundec-1yl]-1,6-heptadiene-3,5-dione]
Viability C. Compound alone (SH-SY5Y cells [2]): 98.5±5.3%

Compound: COC(=O)CCC(C(=O)C=Cc1ccc(O)c(OC)c1)C(=O)C=Cc1ccc(O)c(OC)c1 (stereo not drawn) [SY23, 1,7-Bis[(4-hydroxy-3-methoxy)phenyl]-4-methoxycarbonylethyl-1,6-heptadiene-3,5-dione]
Viability C. Compound alone (SH-SY5Y cells [2]): 97.9±2.4%

Compound: COc1cc(C=CC(=O)CC(=O)C=Cc2cc(C(F)(F)F)cc(C(F)(F)F)c2)ccc1O [SY4, 1-[(4-Hydroxy-3-methoxy)phenyl]-7-[3,5-bis(trifluoromethyl)phenyl]-1,6-heptadiene-3,5-dione]
Cell viability after simultaneous treatment vs vehicle control (in words) (SH-SY5Y cells [5]): significant reduction in cell viability
Viability C. Compound alone (SH-SY5Y cells [2]): 91.6±3.2%

Now from value to compound, other results behind:

Densities of the bands of Aβ (1–42) vs vehicle control (in words) (Aβ (1–42) [1]; only in the range of 20–37 kDa): significant increases
Compound: COC(=O)CCC(C(=O)C=Cc1ccc(O)c(F)c1)C(=O)C=Cc1ccc(O)c(F)c1 (stereo not drawn) [SY38, 1,7-Bis[(4-hydroxy-3-fluoro)phenyl]-4-methoxycarbonylethyl-1,6-heptadiene-3,5-dione]
Viability C. Compound alone (SH-SY5Y cells [2]): 91.6±3.9%

Effects on Aβ aggregation (in words) (Aβ (1–42) [1]): no effects on Aβ aggregation
Compound: COc1ccc(C=CC(=O)C(CCC(=O)OC(C)(C)C)C(=O)C=Cc2ccc(OC)c(F)c2)cc1F (stereo not drawn) [SY42, 1,7-Bis[(3-fluoro-4-methoxy)phenyl]-4-(1,1-dimethylethoxy)carbonylethyl-1,6-heptadiene-3,5-dione]
Viability C. Compound alone (SH-SY5Y cells [2]): 88.6±6.3%

Solubility / precipitation (Solubility check; 30 µM in PBS with DMSO): no precipitation
Solubility / precipitation (Solubility check; 200 µM solution): clearly observed precipitates
Compound: COc1cc(/C=C/C(=O)CC(=O)/C=C/c2ccc(O)c(OC)c2)ccc1O [Cur, Curcumin, reference compound]
viability at 24 h, 0.9 µM [4]: 97.5 ± 7.3%

IC50 (Aβ aggregates): 440 nM
Smear bands in SDS-PAGE (Aβ (1–42) [1]): Marked smear bands
Densities of the bands of Aβ (1–42) vs vehicle control (in words) (Aβ (1–42) [1]; [6]): significant increases
Solubility / precipitation (Solubility check; 30 µM in PBS with DMSO): no precipitation
Smear bands in native-PAGE (Aβ (1–42) [3]): Marked smear bands
Compound: COC(=O)CCC(C(=O)C=Cc1ccc(O)c(OC(F)(F)F)c1)C(=O)C=Cc1ccc(O)c(OC(F)(F)F)c1 (stereo not drawn) [SY5, 1,7-bis (4′-hydroxy-3′-trifluoromethoxyphenyl)-4-methoxycarbonylethyl-1,6-heptadiene-3,5-dione]
viability at 24 h, 0.9 µM [4]: 102 ± 3.6%
Binding to amyloid plaques in brain (amyloid plaques): bound to amyloid plaques
Blood–brain barrier penetration (amyloid plaques): penetrated the blood–brain barrier
Amyloid deposition (APP/PS1 mice): reduce amyloid deposition
Cognitive decline (APP/PS1 mice): inhibit cognitive decline
Inhibition of Aβ aggregation (Aβ; 30 µM, ref our previous study): significant inhibition of Aβ aggregation
Formation of higher molecular size Aβ aggregates (Aβ; incubated with Aβ during the aggregation state in vitro): inhibit the formation of higher molecular size Aβ aggregates

Effects on Aβ aggregation (in words) (Aβ (1–42) [1]): no effects on Aβ aggregation
Compound: COCOc1ccc(C=CC(=O)C(CCC(=O)OC(C)(C)C)C(=O)C=Cc2ccc(OCOC)c(OC(F)(F)F)c2)cc1OC(F)(F)F (stereo not drawn) [SY22, 1,7-Bis[(4-methoxymethoxy-3-trifluoromethoxy)phenyl]-4-(1,1-dimethylethoxy)carbonylethyl-1,6-hexadiene-3,5-dione]
Viability C. Compound alone (SH-SY5Y cells [2]): 95.8±3.6%

Effects on Aβ aggregation (in words) (Aβ (1–42) [1]): no effects on Aβ aggregation
Compound: COc1ccc(C=CC(=O)CC(=O)C=Cc2ccc(OC)c(F)c2)cc1F [SY9, 1,7-Bis[(3-fluoro-4-methoxy)phenyl]-1,6-heptadiene-3,5-dione]
Viability C. Compound alone (SH-SY5Y cells [2]): 94.2±2.5%
